Results gathered from unrelated publications.
Protocols differ between the studies behind these lines.
FGFR2: Fibroblast growth factor receptor 2 (FGFR2, Homo sapiens, UniProt P21802)
FGFR2 N549H: Fibroblast growth factor receptor 2 (FGFR2, Homo sapiens, UniProt P21802, N549H)

| SMILES | target | read-out | action | method | tested at | endpoint | value |
| --- | --- | --- | --- | --- | --- | --- | --- |
| CN(C)C1CCN(CC#Cc2nn(C3CCCC3)c3nc(NCc4ccccc4)ncc23)C1 (centres unmarked) | FGFR2 | enzyme activity | inhibitor | FRET | 0.1 µM | inhibition | 0% |
| CCN(CC)CCNC(=O)c1c(C)[nH]c(/C=C2\C(=O)Nc3ccc(F)cc32)c1C | FGFR2 | enzyme activity | inhibitor |  | 10 µM | inhibition | 94% |
| O=C(NCCCC1CCCCC1)c1ccc(CNC(=O)c2cnn(-c3ccccc3)c2C(F)(F)F)cc1 | FGFR2 | cell-free assay |  | competition with immobilised ligand | 0.1 µM | remaining binding | 100% |
| CC(C)(O)[C@H]1CC[C@H](Nc2ccc3ncc(-c4cccc(C(F)(F)F)c4)n3n2)CC1 | FGFR2 | enzyme activity | inhibitor |  | 1 µM | remaining activity | 98.3% |
| COc1cc(-c2cn(C3CCc4c(F)cccc4N(CC(F)(F)F)C3=O)nn2)ccc1-n1cnc(C)c1 (centres unmarked) | FGFR2 | cell-free assay |  | competition with immobilised ligand | 1 µM | remaining binding | 100% |
| Cc1ccc(NC(=O)c2ccc(CN3CCN(C)CC3)cc2)cc1Nc1nc(-c2cccnc2)cs1 | FGFR2 | cell-free assay |  |  | 0.5 µM | remaining signal | 100% |
| CO[C@@H](C)c1c(Nc2ccc([C@H](N(C)C(=O)C3CCS(=O)(=O)CC3)C(F)(F)F)cc2)cnc2cc(Cl)nn12 | FGFR2 | cell-free assay |  | competition with immobilised ligand | 1 µM | remaining binding | 91% |
| CCCOc1ccc(OC)c(F)c1C(=O)c1ccc(C(=O)N[C@@H]2CNC[C@H]2NC(=O)c2ccc3[nH]ncc3c2)cc1 | FGFR2 N549H | enzyme activity | inhibitor |  | 10 µM | remaining activity | 69% |
| Cc1cc(NC(=O)c2cccc3cc(-c4cccc5[nH]nc(N)c45)ccc23)ccc1F | FGFR2 N549H | enzyme activity | inhibitor |  | 0.1 µM | activity vs control | 33% |
| Cc1sc(C(=O)NC2COC2)cc1-n1cc(NC(=O)Nc2c(F)cccc2Cl)cn1 | FGFR2 | enzyme activity | inhibitor |  | 10 µM | remaining activity | 105% |
| CNc1cccc2cc(C(=O)Nc3ccc(C(=O)O)cc3)c(=O)[nH]c12 | FGFR2 | enzyme activity | inhibitor |  | 10 µM | inhibition | -1% |
| CCN(CC)c1ccc(C2=NNC(=O)CC2C)cc1[N+](=O)[O-] (centres unmarked) | FGFR2 | enzyme activity | inhibitor |  | 10 µM | remaining activity | 115% |
| COc1cc(Cl)c(C(=O)N[C@@H](CN[C@H]2CC[C@@H](N)CC2)Cc2ccc(C#N)cc2)cc1-c1ccc(CN[C@H](C)c2ccc(C)cc2)o1 | FGFR2 | enzyme activity | inhibitor |  | 1 µM | remaining activity | 102% |
| Cc1ccc(Nc2nccc(N(C)c3ccc4c(C)n(C)nc4c3)n2)cc1S(N)(=O)=O | FGFR2 | enzyme activity | inhibitor |  | 0.3 µM | inhibition | 92% |
| CN(C)CC#Cc1ccc(OCCCc2sc(N3CCc4cccc(C(=O)Nc5nc6ccccc6s5)c4C3)nc2C(=O)O)c(F)c1 | FGFR2 | cell-free assay |  | competition with immobilised ligand | 1 µM | remaining binding | 98% |
| Cc1cnc(NC2CCOCC2)nc1-n1cnc(C(=O)NC(CN)c2cc(F)cc(Cl)c2)c1 (centres unmarked) | FGFR2 | enzyme activity | inhibitor | radiometric | 1 µM | remaining activity | 100% |
| O=C1Nc2ccc(Cl)cc2C1=Cc1cc(Cl)c(O)c(Cl)c1 | FGFR2 | cell-free assay |  |  | 0.5 µM | remaining signal | 92% |
| CN(c1ccnc(CNc2nc(Nc3ccc4c(c3)CC(=O)N4)ncc2C(F)(F)F)n1)S(C)(=O)=O | FGFR2 | cell-free assay |  | competition with immobilised ligand | 1 µM | remaining binding | 59% |
| CC(C)(C)c1nc2c(s1)c1nc(N)ncc1c1ccc(NS(=O)(=O)c3c(F)cccc3F)c(F)c12 | FGFR2 | enzyme activity | inhibitor | radiometric | 1 µM | remaining activity | 91% |
| Cc1nc(C2CCN(C(=O)c3ccc(OC(F)(F)F)cc3N)CC2)c2ncc(N3CCN(C)CC3)cc2n1 | FGFR2 | cell-free assay |  | competition with immobilised ligand | 1 µM | remaining binding | 100% |
| CNC(=O)c1cc(Oc2ccc(NC(=O)Nc3ccc(Cl)c(C(F)(F)F)c3)cc2)ccn1 | FGFR2 | enzyme activity | inhibitor |  | 10 µM | inhibition | 98% |
| COc1cc2c(N3CCN(C(=O)Nc4ccc(OC(C)C)cc4)CC3)ncnc2cc1OCCCN1CCCCC1 | FGFR2 | cell-free assay |  |  | 0.5 µM | remaining signal | 99.8% |
| Nc1ncnc2occ(-c3ccc(NC(=O)Nc4cc(C(F)(F)F)ccc4F)cc3)c12 | FGFR2 | cell-free assay |  |  | 20 µM | remaining signal | 0% |
| C[C@@]1(Cc2ccc(C#N)cc2)C(=O)N(c2cc(Cl)cc(Cl)c2)c2ncc(C(=O)NC3(c4nc(C5CCC5)no4)CC3)n21 | FGFR2 | cell-free assay |  | competition with immobilised ligand | 1 µM | remaining binding | 100% |
| Cc1ccc(NC(=O)c2ccc(C)c(C(F)(F)F)c2)cc1C#Cc1nn(C2CCC(O)CC2)c2ncnc(N)c12 (centres unmarked) | FGFR2 | cell-free assay |  |  | 10 µM | remaining signal | 0% |
| N#CCCc1ccc2c(c1)-c1[nH]c3ccc([N+](=O)[O-])cc3c1CC(=O)N2 | FGFR2 | cell-free assay |  |  | 0.5 µM | remaining signal | 93.2% |
